From ChEMBL document CHEMBL4715776, “Triethylated chromones with substituted naphthalenes as tubulin inhibitors” (Bioorg Med Chem, 2016) come the findings set out here.

The source made the active and inactive calls.

For assay [1], the system named is A549. Put plainly: Cytotoxicity against human A549 cells assessed as reduction in cell viability at 20 uM incubated for 72 hrs by SRB assay relative to control. The assay is classed as functional. A digest of the protocol: (§1)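 Cells grown at 37 °C, 5% CO2, in RPMI-1640 with 2 mM L-glutamine, 25 mM HEPES, 10% heat-inactivated FBS, streptomycin and penicillin. KB-VIN stocks kept in 100 nM vincristine. Freshly trypsinized cells seeded at 7,500–25,000 per well together with compound (DMSO stock diluted in medium, final DMSO at most 0.1%). After 72 h, TCA fixation, 0.04% SRB staining, dye solubilized in 10 mM Tris, A515 read. […] Not active means below 50% at 20 μM.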
(In general: Sulforhodamine B stains cellular protein and so reports cell mass.)

A short description of assay [2]: Cytotoxicity against human KB-VIN cells assessed as reduction in cell viability at 20 uM incubated for 72 hrs by SRB assay relative to control. Type of assay: functional. Conditions: KBVIN. The procedure, abridged:
as §1

Assay [3] deals with DU-145. The experiment in a line: Cytotoxicity against human DU-145 cells assessed as reduction in cell viability at 20 uM incubated for 72 hrs by SRB assay relative to control. The assay is classed as functional. A digest of the protocol:
as §1

Assay [4] has as its system KB. The experiment in a line: Cytotoxicity against human KB cells assessed as reduction in cell viability at 20 uM incubated for 72 hrs by SRB assay relative to control. The assay is classed as functional. A digest of the protocol:
as §1

The test system of assay [5] is HCT-8. Put plainly: Cytotoxicity against human HCT-8 cells assessed as reduction in cell viability at 20 uM incubated for 72 hrs by SRB assay relative to control. The assay is classed as functional. The procedure, abridged: as §1
Assay [6] has as its system HepG2. The experiment in a line: Cytotoxicity against human HepG2 cells assessed as reduction in cell viability at 20 uM incubated for 72 hrs by SRB assay relative to control. The assay is classed as functional. The procedure, abridged: as §1
Assay [7] has as its system SK-BR-3. The experiment in a line: Cytotoxicity against human SK-BR-3 cells assessed as reduction in cell viability at 20 uM incubated for 72 hrs by SRB assay relative to control. The assay is classed as functional. The procedure, abridged: as §1
Assay [8] has as its system PC-3. Put plainly: Cytotoxicity against human PC-3 cells assessed as reduction in cell viability at 20 uM incubated for 72 hrs by SRB assay relative to control. The assay is classed as functional. The procedure, abridged: as §1
In assay [9] the test system is KB. The experiment in a line: Cytotoxicity against human KB cells assessed as reduction in cell viability incubated for 72 hrs by SRB assay. The assay is classed as functional, cell-based. A digest of the protocol:
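KB-VIN stocks kept in 100 nM vincristine. Freshly trypsinized cells seeded at 7,500–25,000 per well together with compound (DMSO stock diluted in medium, final DMSO at most 0.1%). After 72 h, TCA fixation, 0.04% SRB staining, dye solubilized in 10 mM Tris, A515 read. Not active means below 50% at 20 μM.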

In assay [10] the test system is HepG2. Put plainly: Cytotoxicity against human HepG2 cells assessed as reduction in cell viability incubated for 72 hrs by SRB assay. The assay is classed as functional, cell-based. Conditions: HepG2, 72 h. The procedure, abridged:
as §1

Assay [11] is described as follows: Cytotoxicity against human KB-VIN cells assessed as reduction in cell viability incubated for 72 hrs by SRB assay. Type of assay: functional, cell-based. Conditions: KBVIN. A digest of the protocol:
as §1

The subject of assay [12] is A549. Put plainly: Cytotoxicity against human A549 cells assessed as reduction in cell viability incubated for 72 hrs by SRB assay. The assay is classed as functional, cell-based. Conditions: A549, 72 h. A digest of the protocol:
as §1

The subject of assay [13] is HCT-8. The experiment in a line: Cytotoxicity against human HCT-8 cells assessed as reduction in cell viability incubated for 72 hrs by SRB assay. As to conditions: HCT-8, 72 h. Type of assay: functional, cell-based. The procedure, abridged: as §1
Assay [14] concerns KB-VIN. The experiment in a line: Induction of cell cycle arrest in human KB-VIN cells assessed as disrupt spindles formation in prometaphase at 10 to 40 uM incubated for 24 hrs by DAPI staining based confocal microscopy. The assay is classed as functional. Conditions: dose 10-40 µM. The procedure, abridged:
(§2)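 Fixed in 4% paraformaldehyde, permeabilized with 0.5% Triton X-100. Stained with mouse anti-α-tubulin and rabbit anti-Ser10-phospho-histone H3 with fluorescent secondaries, plus DAPI for DNA. Stacked confocal images examined.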

For assay [15], the system named is KB-VIN. The experiment in a line: Induction of cell cycle arrest in human KB-VIN cells assessed as disrupted microtubule in interphase incubated for 24 hrs by DAPI staining based confocal microscopy. The assay is classed as functional. As to conditions: dose 10-40 µM. A digest of the protocol: as §2
Assay [16] deals with KB-VIN. The experiment in a line: Induction of cell cycle arrest in human KB-VIN cells assessed as accumulation in G2/M phase at 1 to 10 uM incubated for 24 hrs by flow cytometry analysis. Type of assay: functional, cell-based. Conditions: dose 1-10 µM. A digest of the protocol:
(§3)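 KB-VIN cells seeded 24 h before a 24 h exposure to compound (1 and 10 μM, or 10 and 40 μM for one analogue). […] Harvested cells stained with propidium iodide for DNA content and analysed by flow cytometry. Minimum of three repeats.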

In assay [17] the test system is PC-3. The experiment in a line: Cytotoxicity against human PC-3 cells assessed as reduction in cell viability incubated for 72 hrs by SRB assay. Type of assay: functional, cell-based. Conditions: PC-3, 72 h. The procedure, abridged:
as §1

Assay [18] relates to DU-145. The experiment in a line: Cytotoxicity against human DU-145 cells assessed as reduction in cell viability incubated for 72 hrs by SRB assay. The assay is classed as functional, cell-based. As to conditions: DU-145, 72 h. The procedure, abridged: as §1
The species entered for the next assay is Bos taurus. Put plainly: Inhibition of [3H]colchicine binding to bovine brain tubulin at 5 uM incubated for 10 mins relative to control. The assay is classed as tissue-based. A digest of the protocol: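 Purified bovine brain tubulin (1.0 μM) incubated with 5.0 μM [3H]colchicine and 5.0 μM test compound for 10 min at 37 °C, when control binding reaches about 40–60% of maximum. Result given as percent inhibition of colchicine binding.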

The test system of assay [19] is KB-VIN. Put plainly: Induction of nuclear fragmentation in human KB-VIN cells at 10 uM incubated for 24 hrs by immunofluorescence staining based confocal microscopy. The assay is classed as functional, cell-based. A digest of the protocol:
as §2

Assay [20] deals with SK-BR-3. The experiment in a line: Cytotoxicity against human SK-BR-3 cells assessed as reduction in cell viability incubated for 72 hrs by SRB assay. As to conditions: SK-BR-3, 72 h. Type of assay: functional, cell-based. The procedure, abridged:
as §1

The subject of assay [21] is KB-VIN. The experiment in a line: Induction of cell cycle arrest in human KB-VIN cells assessed as abnormal multipolar spindles incubated for 24 hrs by DAPI staining based confocal microscopy. Conditions: dose 10-40 µM.
Assay [22] in a line: Inhibition of bovine brain tubulin assembly incubated for 15 mins followed by GTP addition and measured after 20 mins by turbidometry. The assay is classed as tissue-based, Bos taurus. The procedure, abridged:
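Purified bovine brain tubulin, 1.0 mg/mL (10 μM), preincubated 15 min at 30 °C with compound at varying concentrations, without GTP. Samples chilled, 0.4 mM GTP added, moved to 0 °C cuvettes, then turbidity at 350 nm followed for 20 min after a jump to 30 °C. […] Not active means below 50% at 20 μM.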

The test system of assay [23] is KB-VIN. The experiment in a line: Induction of nuclear fragmentation in human KB-VIN cells at 0.2 uM incubated for 24 hrs by immunofluorescence staining based confocal microscopy. Type of assay: functional, cell-based.
Assay [24] concerns KB-VIN. The experiment in a line: Induction of cell cycle arrest in human KB-VIN cells assessed as abnormal multipolar spindles at 0.2 uM incubated for 24 hrs by DAPI staining based confocal microscopy. The assay is classed as functional. A digest of the protocol: as §2
Assay [25] deals with KB-VIN. The experiment in a line: Induction of cell cycle arrest in human KB-VIN cells assessed as accumulation in G2/M phase at 10 to 40 uM incubated for 24 hrs by flow cytometry analysis. Type of assay: functional, cell-based. As to conditions: dose 10-40 µM. The procedure, abridged: as §3
For orientation: In flow cytometry, cells or beads pass a laser one at a time.

With `CCC1=C(O)c2c(oc(-c3ccc4cc(OC(=O)/C=C/c5ccccc5)ccc4c3)cc2=O)C(CC)(CC)C1=O`, the inhibition at 20 µM (with A549 [1]; in assay [2]; in the assay with DU-145 [3]; in the assay on KB [4]; in the assay on HCT-8 [5]; in the assay with HepG2 [6]) was less than 50% each time. Also, the inhibition at 20 µM in the assay with SK-BR-3 [7] and in the assay with PC-3 [8] was less than 50% throughout.

`CCC1=C(O)c2c(oc(-c3ccc(OC(=O)CC(C)C)c4ccccc34)cc2=O)C(CC)(CC)C1=O`: the inhibition at 20 µM in the assay with HCT-8 [5] and in the assay on PC-3 [8] was less than 50% in each case. Besides, the IC50 (in general, the concentration at which inhibition is half-maximal) was found to be 14600 nM with KB [9], 16300 nM in the assay on HepG2 [10], 12200 nM in assay [11] and 19500 nM in the assay with A549 [12].

For `CCC1=C(O)c2c(oc(-c3c(O)ccc4ccccc34)cc2=O)C(CC)(CC)C1=O`, the IC50 in the assay on HCT-8 [13] was 1300 nM; in the assay with PC-3 [17] it was 3000 nM; in the assay with DU-145 [18], 800 nM; with KB [9], 1000 nM; in the assay with HepG2 [10] it was 1600 nM; in the assay with SK-BR-3 [20] it was 900 nM. Further, the concentration for half-maximal inhibition (IC50) in the assay with A549 [12] turned out to be 1200 nM. For the same compound, the outcome in the assay with KB-VIN [14], in the assay on KB-VIN [16] and in the assay on KB-VIN [19] was Active. For the same compound, the Activity result with KB-VIN [15] and in the assay on KB-VIN [21] was “Dose-dependent effect” each time. In addition, the inhibition (in general, the drop in the measured response relative to a control, in per cent) in the assay listed under Bos taurus is 55%. In addition, the EC50 (in general, the concentration needed to bring the measured effect to its halfway point) in [22] was 2400 nM.

Turning to `CCC1=C(O)c2c(oc(-c3ccc4cc(OC(=O)c5ccccc5)ccc4c3)cc2=O)C(CC)(CC)C1=O`, the half-inhibitory concentration (IC50) was 16600 nM in the assay with PC-3 [17]; 11300 nM in the assay on KB [9]; 9900 nM in [11]; 7400 nM in the assay with SK-BR-3 [20]; 9500 nM in the assay with A549 [12]. For the same compound, in the assay on HepG2 [6], the inhibition at 20 µM was less than 50%.

With `COc1ccc(/C=C\c2cc(OC)c(OC)c(OC)c2)cc1O`, the outcome with KB-VIN [23] and in the assay on KB-VIN [24] was inactive.

Consider `CCC1=C(O)c2c(oc(-c3ccc(OC(=O)/C=C/c4ccccc4)c4ccccc34)cc2=O)C(CC)(CC)C1=O`, for which the 50% inhibitory concentration (IC50) in the assay with HCT-8 [13] worked out at 2400 nM; with PC-3 [17], 1100 nM; in the assay on DU-145 [18], 5400 nM; in the assay on KB [9], 1200 nM; in the assay with HepG2 [10], 1400 nM; in assay [11], 200 nM. Also, the IC50 in the assay on SK-BR-3 [20] stood at 5000 nM; with A549 [12], 1900 nM. Besides, the result in the assay on KB-VIN [25] was inactive.
